An excerpt weighted towards active compounds, which were near 2.7% of everything screened.
GSTO1 counter: blocks human GSTO1 in RBBP9 counter-screen. P78417. inhibition, % at 5.96 µM. 300,000 compounds, 1.1% hits. recombinant GSTO1, activity-based probe fluorescence polarization. AID 1974;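 active means inhibition above the campaign mean inhibition plus 3 SD, cut at about 35% in these data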;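 further: 0% = GSTO1-1 with DMSO and 100% = wells lacking GSTO1-1 enzyme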
Target sequence (P78417 whole entry, looked up): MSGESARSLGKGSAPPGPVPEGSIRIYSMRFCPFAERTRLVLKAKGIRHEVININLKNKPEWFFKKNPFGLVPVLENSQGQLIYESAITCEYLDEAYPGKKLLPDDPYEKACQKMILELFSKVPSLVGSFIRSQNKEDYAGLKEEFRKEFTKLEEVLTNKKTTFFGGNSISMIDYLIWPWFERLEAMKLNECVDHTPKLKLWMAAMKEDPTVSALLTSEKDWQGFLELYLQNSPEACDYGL
PRMT1 inh: inhibitors of human PRMT1. Q99873. recombinant PRMT1, activity-based probe fluorescence polarization. inhibition, % at 2.79 µM. 370,000 compounds, 1.3% hits;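 active means inhibition above about 21% made by adding two undisclosed values, limit read from the data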
SIAE primary: human SIAE inhibition, primary screen | SIAE FP-Rh probe binding, fluorescence polarization | 370,000 compounds, 0.69% hits | inhibition, % at 9.66 µM | AID 1053197;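 active means inhibition above a cutoff: mean of compounds within the control limits plus 3 SD of those, cut at about 17% in these data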;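 further: 0% = plate median of compound wells and 100% = probe without SIAE protein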
PAD4 inh: PAD4 (human) enzyme inhibition; Q9UM07; recombinant PAD4, RCA probe fluorescence polarization; inhibition, % at 6.36 µM; 330,000 compounds, 0.41% hits; AID 485272;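 active means percent inhibition above a cutoff equal to the mean of all tested compounds plus 3 SD, cut at about 15% in these data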;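 further: 0% = PAD4 with RCA probe and DMSO and 100% = probe without PAD4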
RBBP9 inh: human RBBP9 hydrolase inhibition | O75884 | recombinant RBBP9, FP-Rh probe fluorescence polarization | inhibition, % at 7.94 µM | 220,000 compounds, 0.2% hits;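 active means inhibition above the campaign mean of all tested compounds plus 3 SD, cut at about 14% in these data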;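 further: plate controls were DMSO wells with RBBP9 for no effect and wells lacking RBBP9 protein for full effect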
Target sequence (O75884 whole entry, looked up): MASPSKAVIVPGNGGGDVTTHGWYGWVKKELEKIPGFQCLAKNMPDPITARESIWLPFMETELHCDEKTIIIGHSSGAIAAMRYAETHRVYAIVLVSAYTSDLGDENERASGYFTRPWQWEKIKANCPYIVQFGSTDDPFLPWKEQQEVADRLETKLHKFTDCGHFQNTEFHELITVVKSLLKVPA
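System: RBBP9 protein / Quantity: 2.5 µM RBBP9 dispensing solution, before mixing / Also added: Serine-hydrolase probe FP-Rh, 375 nM pre-mixing / Dosing: 7.94 µM single dose, 0.794% DMSO / Timing: enzyme-compound preincubation 30 min, then probe labeling 45 min, 25 °C / Signal: FP readout at 525/598 nm / Controls: DMSO-treated enzyme wells and wells lacking RBBP9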
SIAE inh conf: human SIAE inhibition, confirmation | 2,300 compounds, 13% hits | SIAE FP-Rh activity-based probe, fluorescence polarization | shares compounds with SIAE primary | inhibition, % at 9.66 µM | AID 1117263;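 active means mean inhibition of the replicates above the hit cutoff set in the primary screen, cut at about 17% in these data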;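 further: 0% = SIAE with DMSO and probe and 100% = probe without SIAE; inhibitors lower polarization as more probe stays unbound to SIAE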
* marks the source's active call; other numbers are inactive results.

How did CCOC(=O)Cc1[nH]nc2c1C(c1cc(OC)ccc1OC)C(C#N)=C(N)O2 (stereo not drawn) do in these assays?
GSTO1 counter: 8; PRMT1 inh: 0; SIAE primary: 5; PAD4 inh: -7; RBBP9 inh: 2

Results for COc1ccc(C2SCCN2C(=S)Nc2cccc(C(F)(F)F)c2)cc1 (stereo not drawn) ?
GSTO1 counter: -2; PRMT1 inh: 8; SIAE primary: 12; PAD4 inh: 0; RBBP9 inh: -1

Results for Cc1ccc(-c2nc3ncccn3c2NC2CCCC2)o1 ?
GSTO1 counter: 3; PRMT1 inh: 1; SIAE primary: 13; PAD4 inh: 1; RBBP9 inh: -4

What do the screens show for `N=C(N)CCCOc1ccccc1-c1ccccc1`?
GSTO1 counter: -3; PRMT1 inh: -2; SIAE primary: 20*; PAD4 inh: 4; RBBP9 inh: -4; SIAE inh conf: -2

What do the screens show for `O=C1c2ccccc2C(=O)N1Cc1ccco1`?
GSTO1 counter: -3; PRMT1 inh: -1; SIAE primary: 2; PAD4 inh: -2; RBBP9 inh: 1

Results for CCc1cccc(NC(=O)Nc2cccs2)c1 ?
GSTO1 counter: 8; PRMT1 inh: 3; SIAE primary: 17*; PAD4 inh: 0; RBBP9 inh: 5; SIAE inh conf: 4

Results for O=C(NCC(c1ccco1)N1CCc2ccccc2C1)C(=O)Nc1ccccc1F (stereo not drawn) ?
GSTO1 counter: 3; PRMT1 inh: 2; SIAE primary: 4; PAD4 inh: -2

What do the screens show for `CC(C)Sc1nc2c(c(=O)n1-c1ccc(F)cc1)SCC2`?
GSTO1 counter: -3; PRMT1 inh: 1; SIAE primary: 3; PAD4 inh: -3; RBBP9 inh: 2

Results for Cc1ccccc1P(=O)(CO)c1ccccc1C ?
GSTO1 counter: 3; PRMT1 inh: 1; SIAE primary: 178*; PAD4 inh: -7; RBBP9 inh: 2; SIAE inh conf: 3

What do the screens show for `CN(C)S(=O)(=O)c1ccc(-c2csc(N/N=C/c3ccc(O)cc3)n2)cc1`?
GSTO1 counter: -17; PRMT1 inh: 7; SIAE primary: 20*; PAD4 inh: -7; RBBP9 inh: 3; SIAE inh conf: 24*

What do the screens show for `CCCNC(=O)C1(C)CCCN(C(=O)c2cccc(C#N)c2)C1` (stereo not drawn)?
PRMT1 inh: -2; SIAE primary: 1

Results for CSc1ccc(C2Nc3cccc4cccc(c34)N2)cc1 ?
GSTO1 counter: 12; PRMT1 inh: 8; SIAE primary: 17; PAD4 inh: -5

How did CC(C)[C@H](CO)NC(=O)[C@H]1O[C@@H](n2ccc(=O)[nH]c2=O)[C@H](O)[C@@H]1O do in these assays?
PRMT1 inh: -5; SIAE primary: 70*; SIAE inh conf: 55*

Results for Nc1ccc2ccc(O)cc2c1 ?
PRMT1 inh: 4; SIAE primary: 19*; SIAE inh conf: 3

How did Cc1cc(/C([O-])=C(/C(=S)Nc2ccc(F)cc2)[n+]2ccccc2)c(C)n1Cc1ccccc1Cl do in these assays?
GSTO1 counter: -2; PRMT1 inh: -2; SIAE primary: 22*; PAD4 inh: -5; RBBP9 inh: -5; SIAE inh conf: -2

How did O=C(Nc1ccccn1)C(=O)Nc1ccccn1 do in these assays?
GSTO1 counter: 5; PRMT1 inh: 0; SIAE primary: 3; PAD4 inh: 1; RBBP9 inh: 0

What do the screens show for `COc1cc(/C=N/NC(=O)Cc2ccccc2)cc([N+](=O)[O-])c1O`?
GSTO1 counter: 13; PRMT1 inh: 0; SIAE primary: 10; PAD4 inh: 1

Results for O=C(Cc1c[nH]c2ccccc12)Nc1ccc(Nc2cccnc2)c(-c2ccc(Oc3ccccc3)cc2)c1 ?
PRMT1 inh: -1; SIAE primary: 18*; SIAE inh conf: 6

How did Cc1ccc(C2C(C#N)=C(N)Oc3nc(-c4ccccc4)[nH]c32)o1 (stereo not drawn) do in these assays?
GSTO1 counter: 34; PRMT1 inh: 4; SIAE primary: -5; PAD4 inh: -10; RBBP9 inh: -5

How did Cc1c(N=C2N=C(NC(=O)c3ccc(F)cc3)c3ccccc32)c(=O)n(-c2ccccc2)n1C do in these assays?
GSTO1 counter: 12; PRMT1 inh: 1; SIAE primary: -2; PAD4 inh: -1; RBBP9 inh: -2

What do the screens show for `Cc1nccn1-c1ccc(NC(=O)[C@@H](Cc2ccccc2)NC(=O)[C@H]2O[C@@H](n3ccc(=O)[nH]c3=O)[C@H](O)[C@@H]2O)cc1`?
PRMT1 inh: -6; SIAE primary: 54*; SIAE inh conf: 44*

Results for CCC(CO)Oc1cc(NCc2ccc(Cl)cc2)c2ncn(C(C)C)c2c1 (stereo not drawn) ?
PRMT1 inh: 2; SIAE primary: -2; PAD4 inh: -9

How did CCC(C)Nc1nc(N)c([N+](=O)[O-])c(NCCO)n1 (stereo not drawn) do in these assays?
GSTO1 counter: -7; PRMT1 inh: 4; SIAE primary: -3; PAD4 inh: 2; RBBP9 inh: -13

What do the screens show for `CCCC(C)NC(=O)CSc1nc(-c2ccccc2)cn1N` (stereo not drawn)?
GSTO1 counter: 11; PRMT1 inh: -1; SIAE primary: 17*; PAD4 inh: -2; RBBP9 inh: -10; SIAE inh conf: 0

How did Cc1ccc(S(=O)(=O)NN=C2C3CC4CC(C3)CC2C4)cc1 do in these assays?
GSTO1 counter: 6; PRMT1 inh: 1; SIAE primary: 7; PAD4 inh: -2

How did O=C(Nc1ccccc1)Nc1nnc([C@@H]2C[C@H](O)[C@@H](CO)O2)s1 do in these assays?
PRMT1 inh: 4; SIAE primary: 47*; SIAE inh conf: 0

What do the screens show for `CC(C)(C)CCN1CCC(CN2CCNC2=S)CC1`?
PRMT1 inh: 3; SIAE primary: 18*; SIAE inh conf: 5

How did CCOC(=O)c1nc2sc3c(c2c(=O)[nH]1)CCCC3 do in these assays?
GSTO1 counter: 0; PRMT1 inh: 3; SIAE primary: 0; PAD4 inh: -3; RBBP9 inh: -7

Results for CCCOn1nnnc1-c1ccccc1 ?
GSTO1 counter: 9; PRMT1 inh: -2; SIAE primary: 18*; PAD4 inh: 3; RBBP9 inh: -1; SIAE inh conf: 3

What do the screens show for `COc1cccc(CNc2ccc(S(N)(=O)=O)cc2)c1OCc1ccccc1F`?
GSTO1 counter: -3; PRMT1 inh: -1; SIAE primary: -5; PAD4 inh: -3; RBBP9 inh: -4

How did CCS(=O)(=O)C1=NN2C(=N)/C(=C\c3ccc(OC(=O)c4ccco4)c(Br)c3)C(=O)N=C2S1 do in these assays?
GSTO1 counter: -10; PAD4 inh: -4

Screening results deposited in PubChem BioAssay by The Scripps Research Institute Molecular Screening Center.
